According to ChEMBL document CHEMBL3822450, “Novel c-Met inhibitory olive secoiridoid semisynthetic analogs for the control of invasive breast cancer” (Eur J Med Chem, 2016):

Key:
[1] = target: Hepatocyte growth factor receptor (Homo sapiens, UniProt P08581); assay: Inhibition of recombinant human N-terminal His-tagged cytoplasmic c-MET kinase domain (956 to 1390 residues) phosphorylation expressed in baculovirus expression system using Tyr peptide-6 substrate incubated for 1 hr in presence of ATP by Z-Lyte assay
[2] = tested on: MDA-MB-231; assay: cells; conditions: Homo sapiens, MDA-MB-231, 72 h
[3] = tested on: MDA-MB-468; assay: cells; conditions: Homo sapiens, MDA-MB-468, 72 h
[4] = tested on: MDA-MB-231; assay: cells; conditions: Homo sapiens, MDA-MB-231, 24 h
[5] = Cytotoxicity against human MCF10A cells assessed as inhibition of HGF-induced cell growth up to 80 uM incubated for 24 hrs by MTT assay; format: cell-based; conditions: mcf-10a
[6] = tested on: MDA-MB-231; assay: Antiproliferative activity against human MDA-MB-231 spheroids expressing c-MET assessed as inhibition of HGF-induced spheroid growth measured every 4 hrs for 72 hrs by cell tracker red dye based 3D spheroid disaggregation assay; format: functional
Procedure, shortened: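 CellTracker Red-labelled cells, 1,000/well in ultra-low-attachment round-bottom wells with phenol-red-free DMEM, 10% FBS, 5% Matrigel; single spheroid formed over 24 h, then HGF stimulation with compound or DMSO; imaged every 4 h for 72 h at 37°C; average red-object area gives fold increase in spheroid size; 8 spheroids/group, repeated twice.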

[7] = tested on: MDA-MB-231; assay: Effect on total c-MET protein level in human MDA-MB-231 cells at 1 to 10 uM after 72 hrs by Western blot analysis; conditions: mda-mb-231, 72 h
Procedure, shortened: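 HGF-stimulated cells treated 72 h with 1, 5 or 10 µM or vehicle; RIPA lysates, BCA-normalised, SDS-PAGE, PVDF, blocked in 2% BSA/TBST; primary antibodies (1:1,000) overnight at 4°C against total c-Met and phospho-c-Met Y1234/1235, HRP secondary, ECL detection; β-tubulin loading control.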

[8] = tested on: MDA-MB-231; assay: Antiproliferative activity against human MDA-MB-231 cells expressing c-MET assessed as inhibition of HGF-induced cell growth incubated for 72 hrs by MTT assay
[9] = tested on: MDA-MB-468; assay: Antiproliferative activity against human MDA-MB-468 cells expressing c-MET assessed as inhibition of HGF-induced cell growth incubated for 72 hrs by MTT assay
[10] = cells; conditions: Homo sapiens, MCF-10A, 24 h

Structure (SMILES)	IC50 [1] [µM]	IC50 [2] [µM]	IC50 [3] [µM]	IC50 [4] [µM]	IC50 [10] [µM]	also measured
COc1cc(/C=C(\C#N)C(=O)OCCc2ccc(O)cc2)cc(Br)c1O	> 20	83.2	89.2	40.6		
COc1cc(CCC(=O)OCCc2ccc(O)cc2)cc(OC)c1O	> 20	91.3	92.2	> 50		
COc1cc(CCOC(=O)/C=C/c2cc(OC)c(O)c(OC)c2)ccc1O						Activity [5]: Non-toxic; growth inhibition (GI) [6]: Dose-dependent effect; Activity [7]: Non-toxic; growth inhibition (GI) [8]: Dose-dependent effect; growth inhibition (GI) [9]: Dose-dependent effect
COc1cc(/C=C/c2nc(-c3ccc(O)cc3)no2)cc(OC)c1O	> 20	72.3	79.1	16.3		
COc1cc(/C=C/C(=O)OCc2cc(OC)c(O)c(OC)c2)ccc1O					168	
COc1cc(/C=C/C=N/CCc2ccc(O)cc2)cc(OC)c1O	> 20	89.9	91.1	4.6		
COc1cc(/C=C/C(=O)OCCc2ccc(N)nc2)ccc1O					213	
COc1cc(/C=C/C(=O)NCCc2ccc(O)cc2)cc(OC)c1O [TRANS-N-SINAPOYLTYRAMINE]	> 20	72.8	80.2	> 50		
COc1cc(/C=C/C(=O)OCCc2ccc(N)nc2)cc(OC)c1O					210	
COc1cc(/C=C\C(=O)OCCc2ccc(OC)c(OC)c2)ccc1O	> 20	8.2	9.9	6.2	223	
COc1ccc(CCOC(=O)/C=C/c2cc(OC)c(O)c(OC)c2)cc1OC	> 20	9.2	8.6	7.8	214	
OCCc1ccc(O)cc1 [TYROSOL]	> 20	> 100	> 100	> 50		
COc1cc(/C=C/C(=O)OCCc2ccc(OC)c(OC)c2)ccc1O	> 20	7.3	8.9	5.4	274	
COc1cc(/C=C/C(=O)Oc2ccc(O)cc2C(C)=O)ccc1O	> 20	10.6	14.2	8.3		
COc1cc(/C=C/COC(=O)/C=C/c2ccc(O)c(OC)c2)ccc1O	> 20	22.3	25.6	19.8		
COc1ccc(CCOC(=O)/C=C\c2cc(OC)c(O)c(OC)c2)cc1OC	> 20	10.1	10.5	8.1		
COc1cc(/C=C/C(=O)OCCCc2ccc(O)cc2)cc(OC)c1O					203	
COc1cc(/C=C/C(=O)OCc2cc(OC)c(O)c(OC)c2)cc(OC)c1O					172	
O=C(/C=C/c1ccc(O)cc1)OCCc1ccc(O)c(O)c1	> 20	16	20.3	12.7		
COc1cc(/C=C/C(=O)OCCc2ccc(O)c(N)c2)cc(OC)c1O					186	
COc1cc(/C=C/C(=O)OCCCc2ccc(O)cc2)ccc1O					190	
COC(=O)C1=CO[C@@H](C)[C@@H](C=O)[C@@H]1CC(=O)OCCc1ccc(O)cc1	> 20	80.4	93.7	13.8		
COc1cc(/C=C/C(=O)OCCc2ccc(O)c(O)c2)ccc1N					244	
COc1cc(C=C(S)C(=O)OCCc2ccc(O)cc2)ccc1O	> 20	68.8	74.5	30.4		
COc1cc(/C=C/COC(=O)/C=C/c2cc(OC)c(O)c(OC)c2)ccc1O	> 20	27.9	31.2	18.8		
COc1cc(/C=C/C(=O)Oc2ccc(O)cc2C(C)=O)cc(OC)c1O	> 20	11.8	15.9	8.1		
